Measurements pooled from the literature.
Each line is one published result; the experiments were not run side by side.
Target: Vascular endothelial growth factor receptor 1 (FLT1, Homo sapiens, UniProt P17948)

With O=C(NCc1ncc(C(F)(F)F)cc1Cl)c1ccc2c(c1)C1(CCS(=O)(=O)CC1)[C@@H](C1CC1)N2S(=O)(=O)c1ccc(F)cc1 the remaining binding was 82% (cell-free assay, competition with immobilised ligand; 1 µM).
O=C(c1ccc(Nc2ncc(Cl)c(-c3ccc(Cl)s3)n2)cc1)N1CCC(N2CCCC2)CC1 has a remaining binding of 1.2% (binding, competition with immobilised ligand; 1 µM).
The remaining binding of Cc1cc(NC(=O)c2cccc(S(F)(F)(F)(F)F)c2)cc(-n2ccn3nc(-c4cccnc4)cc23)c1 is reported as 100% (cell-free assay, competition with immobilised ligand; 1 µM).
For N[C@H]1CCN(c2nccc(-c3cnn4ncccc34)n2)C1, the remaining binding was 99% (binding; 1 µM).
With COc1ncc2cc3ccccc3nc2c1C#N the remaining binding was 95% (cell-free assay, competition with immobilised ligand; 5 µM).
With COc1cnc(Nc2cccc(S(N)(=O)=O)c2)nc1N1CCN(c2ccccc2)C(=O)C1 the remaining binding was 98% (binding, competition with immobilised ligand; 1 µM).
Cc1cnn2ncc(-c3ccnc(N(C)C)n3)c2c1 gave a remaining binding of 97% (binding; 1 µM).
For CCC(=O)N[C@H]1CC[C@@H](C(=O)N(C)c2ccc(-c3nc4ccccc4o3)cc2)C1, the remaining binding was 98% (cell-free assay, competition with immobilised ligand; 1 µM).
O=C(NCCCN1CCOCC1)c1ccc(Nc2ncc(Cl)c(-c3ccc(Cl)s3)n2)cc1 has a remaining binding of 5.7% (binding, competition with immobilised ligand; 1 µM).
The remaining binding of C[C@@H](c1ccc(-n2cnc3c(N)ncnc32)cc1)N1CCc2nn(C)c(Cc3ccccc3)c2C1=O is reported as 81% (binding, competition with immobilised ligand; 0.1 µM).
For CN(CCCC(F)(F)F)c1nccc(-c2cnn3ncccc23)n1, the remaining binding was 100% (binding; 1 µM).
CN(C(=O)c1ccccc1)c1cc(N(C)c2ccc3c(c2)CCc2ccc(C(=O)NCCN4CCOCC4)cc2C3=O)ccc1F gave a remaining binding of 85% (cell-free assay, competition with immobilised ligand; 1 µM).
C[C@@H]1CCN(c2nccc(-c3cnn4ncccc34)n2)C1 has a remaining binding of 100% (binding; 1 µM).
With C=CC(=O)N1CCC(C(=O)NCC(=O)N2CCN(c3nc(-c4cnc(N)nc4C(F)F)nc(N4CCOCC4)n3)CC2)CC1 the remaining binding was 99% (binding, competition with immobilised ligand; 1 µM).
The remaining binding of Cc1nc(N2CC[C@@H](O)C2)ncc1-c1cc(C(F)(F)F)cc2[nH]ncc12 is reported as 100% (cell-free assay, competition with immobilised ligand; 1 µM).
CNC(=O)[C@@H]1CC[C@@H](n2c(-c3ccc4cnccc4c3)nc3ccc(C(=O)NCc4cccc(C(N)=O)c4)cc32)C1 gave a remaining binding of 100% (binding, competition with immobilised ligand; 1 µM).
CN(C)c1nccc(-c2cnn3ncccc23)n1 has a remaining binding of 100% (binding; 1 µM).
For COc1ccc2c(c1)O[C@@H](c1ccc(OC)c(OC)c1)C[C@H]2NC(=O)C1(c2ccc3c(c2)OC(F)(F)O3)CC1, the remaining binding was 100% (cell-free assay, competition with immobilised ligand; 1 µM).
The remaining binding of CN(C)c1ncc(F)c(-c2cnn3ncccc23)n1 is reported as 100% (binding; 1 µM).
For O=C(Nc1c[nH]nc1C(=O)NC1CCNCC1)c1cc(F)cc(F)c1, the remaining binding was 63% (binding, competition with immobilised ligand; 1 µM).
With O=C(NCCCN1CCOCC1)c1ccc(Nc2nccc(-c3cc4ccccc4s3)n2)cc1 the remaining binding was 70% (binding, competition with immobilised ligand; 1 µM).
CC1=C(C#N)[C@@H](c2ccc3[nH]nc(C)c3c2)C(C#N)=C(c2ccc(Cl)cc2)N1 has a remaining binding of 100% (cell-free assay, competition with immobilised ligand; 1 µM).
